Measurements reported in ChEMBL document CHEMBL2429740, “The synthesis and SAR study of phenylalanine-derived (Z)-5-arylmethylidene rhodanines as anti-methicillin-resistant Staphylococcus aureus (MRSA) compounds” (2013).
Values after ≈ are worked out from the molar mass of the structure shown.

What was measured:
Format in all cases: functional
[1] = tested on: Staphylococcus aureus; assay: Antibacterial activity against methicillin-resistant Staphylococcus aureus CA ATCC BAA-1680 by microdilution technique
[2] = tested on: Staphylococcus aureus; assay: Antibacterial activity against methicillin-resistant Staphylococcus aureus ATCC 700698 by microdilution technique
[3] = tested on: Staphylococcus aureus; assay: Antibacterial activity against methicillin-resistant Staphylococcus aureus ATCC BAA-39 by microdilution technique
[4] = tested on: Staphylococcus aureus; assay: Antibacterial activity against methicillin-resistant Staphylococcus aureus ATCC 700787 by microdilution technique
[5] = tested on: Staphylococcus aureus; assay: Antibacterial activity against methicillin-resistant Staphylococcus aureus ATCC 34404 by microdilution technique
[6] = tested on: Staphylococcus aureus; assay: Antibacterial activity against methicillin-resistant Staphylococcus aureus ST239 HS770 by microdilution technique
[7] = tested on: Staphylococcus aureus; assay: Ratio of MIC for methicillin-resistant Staphylococcus aureus ST239 HS770 in absence of 10% FBS to MIC for methicillin-resistant Staphylococcus aureus ST239 HS770 in presence of 10% FBS
How it was run: (§1)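 MIC determined by the same turbidity-based microdilution method, once in standard medium and once in medium with 10% fetal serum added, to probe serum protein binding. The ratio is the MIC without serum over the MIC with serum, for each strain.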

[8] = tested on: Staphylococcus aureus; assay: Ratio of MIC for methicillin-resistant Staphylococcus aureus CA ATCC BAA-1680 in absence of 10% FBS to MIC for methicillin-resistant Staphylococcus aureus CA ATCC BAA-1680 in presence of 10% FBS; how it was run: as §1
[9] = tested on: Staphylococcus aureus; assay: Ratio of MIC for methicillin-resistant Staphylococcus aureus ATCC BAA-39 in absence of 10% FBS to MIC for methicillin-resistant Staphylococcus aureus ATCC BAA-39 in presence of 10% FBS; how it was run: as §1
[10] = tested on: Staphylococcus aureus; assay: Ratio of MIC for methicillin-resistant Staphylococcus aureus ATCC 700698 in absence of 10% FBS to MIC for methicillin-resistant Staphylococcus aureus ATCC 700698 in presence of 10% FBS; how it was run: as §1
[11] = tested on: Staphylococcus aureus; assay: Ratio of MIC for methicillin-resistant Staphylococcus aureus ATCC 700787 in absence of 10% FBS to MIC for methicillin-resistant Staphylococcus aureus ATCC 700787 in presence of 10% FBS; how it was run: as §1
[12] = tested on: Staphylococcus aureus; assay: Ratio of MIC for methicillin-resistant Staphylococcus aureus ATCC 34404 in absence of 10% FBS to MIC for methicillin-resistant Staphylococcus aureus ATCC 34404 in presence of 10% FBS; how it was run: as §1

Row | Compound | MIC [1] | MIC [2] | MIC [3] | MIC [4] | MIC [5] | MIC [6] | Ratio [7] | Ratio [8] | Ratio [9] | Ratio [10] | Ratio [11] | Ratio [12]
1 | O=C(O)[C@H](Cc1ccccc1)N1C(=O)/C(=C/c2ccccc2Oc2ccccc2)SC1=S | 1.95 µg/mL (≈ 4.22 µM) | 1.95 µg/mL (≈ 4.22 µM) | 3.9 µg/mL (≈ 8.45 µM) | 1.95 µg/mL (≈ 4.22 µM) | 1.95 µg/mL (≈ 4.22 µM) |  |  |  |  |  |  | 
2 | COc1ccc(Oc2cccc(/C=C3\SC(=S)N([C@@H](Cc4ccccc4)C(=O)O)C3=O)c2)cc1 | 15.6 µg/mL (≈ 31.7 µM) | 7.8 µg/mL (≈ 15.9 µM) | 7.8 µg/mL (≈ 15.9 µM) | 7.8 µg/mL (≈ 15.9 µM) | 7.8 µg/mL (≈ 15.9 µM) |  |  |  |  |  |  | 
3 | O=C(O)[C@H](Cc1ccccc1)N1C(=O)/C(=C/c2cccc(-c3nccs3)c2)SC1=S | 31.2 µg/mL (≈ 69 µM) | 31.2 µg/mL (≈ 69 µM) | 7.8 µg/mL (≈ 17.2 µM) | 31.2 µg/mL (≈ 69 µM) | 15.6 µg/mL (≈ 34.5 µM) | 3.9 µg/mL (≈ 8.62 µM) |  |  |  |  |  | 
4 | O=C(O)[C@@H](Cc1ccccc1)N1C(=O)/C(=C/c2cccc(Oc3ccc(F)cc3)c2)SC1=S | 1.95 µg/mL (≈ 4.07 µM) | 1.95 µg/mL (≈ 4.07 µM) | 1.95 µg/mL (≈ 4.07 µM) | 1.95 µg/mL (≈ 4.07 µM) | 1.95 µg/mL (≈ 4.07 µM) | 1.95 µg/mL (≈ 4.07 µM) |  |  |  |  |  | 
5 | CN[C@H](CC(C)C)C(=O)N[C@H]1C(=O)N[C@@H](CC(N)=O)C(=O)N[C@H]2C(=O)N[C@H]3C(=O)N[C@H](C(=O)N[C@H](C(=O)O)c4cc(O)cc(O)c4-c4cc3ccc4O)[C@H](O)c3ccc(c(Cl)c3)Oc3cc2cc(c3O[C@@H]2O[C@H](CO)[C@@H](O)[C@H](O)[C@H]2O[C@H]2C[C@](C)(N)[C@H](O)[C@H](C)O2)Oc2ccc(cc2Cl)[C@H]1O [VANCOMYCIN] | ≤ 0.48 µg/mL | ≤ 0.48 µg/mL | ≤ 0.48 µg/mL | 1.95 µg/mL (≈ 1.35 µM) | ≤ 0.48 µg/mL | ≤ 0.48 µg/mL |  |  |  |  |  | 
6 | O=C(O)[C@H](Cc1ccccc1)N1C(=O)/C(=C/c2cccc(-c3ccc(Cl)c(Cl)c3)c2)SC1=S | 7.8 µg/mL (≈ 15.2 µM) | 7.8 µg/mL (≈ 15.2 µM) | 3.9 µg/mL (≈ 7.58 µM) | 3.9 µg/mL (≈ 7.58 µM) | 3.9 µg/mL (≈ 7.58 µM) | 1.95 µg/mL (≈ 3.79 µM) |  |  |  |  |  | 
7 | CC1(C)S[C@@H]2[C@H](NC(=O)Cc3ccccc3)C(=O)N2[C@H]1C(=O)O [PENICILLIN G] | 125 µg/mL (≈ 374 µM) | 15.6 µg/mL (≈ 46.7 µM) | 62.5 µg/mL (≈ 187 µM) | 62.5 µg/mL (≈ 187 µM) | 31.2 µg/mL (≈ 93.5 µM) | 250 µg/mL (≈ 748 µM) |  |  |  |  |  | 
8 | O=C(c1ccccc1)c1cccc(/C=C2\SC(=S)N([C@@H](Cc3ccccc3)C(=O)O)C2=O)c1 | 3.9 µg/mL (≈ 8.24 µM) | 7.8 µg/mL (≈ 16.5 µM) | 3.9 µg/mL (≈ 8.24 µM) | 7.8 µg/mL (≈ 16.5 µM) | 3.9 µg/mL (≈ 8.24 µM) |  |  |  |  |  |  | 
9 | O=C(O)[C@H](Cc1ccccc1)N1C(=O)/C(=C/c2cccc(-c3ccccc3)c2)SC1=S | 1.95 µg/mL (≈ 4.38 µM) | 1.95 µg/mL (≈ 4.38 µM) | 0.98 µg/mL (≈ 2.2 µM) | 1.95 µg/mL (≈ 4.38 µM) | 0.98 µg/mL (≈ 2.2 µM) | 1.95 µg/mL (≈ 4.38 µM) | 2 | 2 | 2 | 2 | 2 | 2
10 | O=C(O)[C@H](Cc1ccccc1)N1C(=O)/C(=C/c2ccccc2OCCc2ccccc2)SC1=S | 7.8 µg/mL (≈ 15.9 µM) | 7.8 µg/mL (≈ 15.9 µM) | 15.6 µg/mL (≈ 31.9 µM) | 15.6 µg/mL (≈ 31.9 µM) | 15.6 µg/mL (≈ 31.9 µM) | 15.6 µg/mL (≈ 31.9 µM) |  |  |  |  |  | 
11 | O=C(O)[C@H](Cc1ccccc1)N1C(=O)/C(=C/c2cccc(OCCc3ccccc3)c2)SC1=S | 15.6 µg/mL (≈ 31.9 µM) | 31.2 µg/mL (≈ 63.8 µM) | 31.2 µg/mL (≈ 63.8 µM) | 31.2 µg/mL (≈ 63.8 µM) | 31.2 µg/mL (≈ 63.8 µM) | 15.6 µg/mL (≈ 31.9 µM) |  |  |  |  |  | 
12 | O=C(O)[C@H](Cc1ccccc1)N1C(=O)/C(=C/c2cccc(Oc3cccc(F)c3)c2)SC1=S | 31.2 µg/mL (≈ 65.2 µM) | 15.6 µg/mL (≈ 32.5 µM) | 15.6 µg/mL (≈ 32.5 µM) | 31.2 µg/mL (≈ 65.2 µM) | 15.6 µg/mL (≈ 32.5 µM) |  |  |  |  |  |  | 
13 | O=C(O)[C@H](Cc1ccccc1)N1C(=O)/C(=C/c2cccc(Oc3ccc(Cl)cc3)c2)SC1=S | 15.6 µg/mL (≈ 31.5 µM) | 7.8 µg/mL (≈ 15.7 µM) | 7.8 µg/mL (≈ 15.7 µM) | 15.6 µg/mL (≈ 31.5 µM) | 7.8 µg/mL (≈ 15.7 µM) |  |  |  |  |  |  | 
14 | O=C(O)[C@H](Cc1ccccc1)N1C(=O)/C(=C/c2cccc(Oc3ccc(F)cc3)c2)SC1=S | 7.8 µg/mL (≈ 16.3 µM) | 7.8 µg/mL (≈ 16.3 µM) | 7.8 µg/mL (≈ 16.3 µM) | 7.8 µg/mL (≈ 16.3 µM) | 7.8 µg/mL (≈ 16.3 µM) |  |  |  |  |  |  | 
15 | O=C(O)[C@H](Cc1ccccc1)N1C(=O)/C(=C/c2cccc(OCc3ccccc3)c2)SC1=S | 1.95 µg/mL (≈ 4.1 µM) | 3.9 µg/mL (≈ 8.2 µM) | 1.95 µg/mL (≈ 4.1 µM) | 3.9 µg/mL (≈ 8.2 µM) | 1.95 µg/mL (≈ 4.1 µM) | 1.95 µg/mL (≈ 4.1 µM) |  |  |  |  |  | 
16 | O=C(O)[C@@H](Cc1ccccc1)N1C(=O)/C(=C/c2cccc(Oc3ccc(Cl)cc3)c2)SC1=S | 1.95 µg/mL (≈ 3.93 µM) | 3.9 µg/mL (≈ 7.86 µM) | 1.95 µg/mL (≈ 3.93 µM) | 3.9 µg/mL (≈ 7.86 µM) | 1.95 µg/mL (≈ 3.93 µM) | 1.95 µg/mL (≈ 3.93 µM) |  |  |  |  |  | 
